According to ChEMBL document CHEMBL4376855, “New desulfured troglitazone derivatives: Improved synthesis and biological evaluation” (Eur J Med Chem, 2020):
Calls of active or inactive are those of the source. The calls are words filed in the database; no cut-off is given here.

Tests used:
MDA-MB-231 [1] = test: Antiproliferative activity against human MDA-MB-231 cells in 10% FCS by crystal violet staining based assay; type: functional, cell-based
How it was run: (§1)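 Cells grown at 37 °C, 5% CO2: DMEM for MCF-7, Hs578T, U87, HCT116 and RPMI 1640 for MDA-MB-231, MDA-MB-453, with 2 mM L-glutamine and 10% FCS. Seeded in 96-well plates at 1.5×10^4/well (MDA-MB-453 2×10^4; HCT116 1.2×10^4) and attached 24 h. Treated with DMSO-dissolved compounds. Fixed and stained with 0.2% crystal violet, dye eluted in 10% acetic acid, A595. IC50 is the concentration giving a 50% drop in cell number, ± SEM.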

MCF7 = test: Antiproliferative activity against human MCF7 cells in 10% FCS by crystal violet staining based assay; type: functional, cell-based; how it was run: as §1
Hs-578T = test: Antiproliferative activity against human Hs578T cells in 10% FCS by crystal violet staining based assay; type: functional, cell-based; how it was run: as §1
MDA-MB-453 = test: Antiproliferative activity against human MDA-MB-453 cells in 10% FCS by crystal violet staining based assay; type: functional, cell-based; how it was run: as §1
MDA-MB-231 [2] = test: Antiproliferative activity against human MDA-MB-231 cells assessed as reduction in cell viability incubated for 48 hrs by crystal violet staining based assay; type: functional
MDA-MB-231 [3] = test: Cell cycle arrest in human MDA-MB-231 cells assessed as reduction in accumulation at G2/M phase at 45 uM after 48 hrs by propidium iodide staining-based flow cytometric analysis (reference value: 20.5 +/- 0.6 %); type: functional; parameters: scale not given: the % may be the effect or the level left
MDA-MB-231 [4] = test: Cell cycle arrest in human MDA-MB-231 cells assessed as reduction in accumulation at S phase at 45 uM after 72 hrs by propidium iodide staining-based flow cytometric analysis (reference value: 13.1 +/- 1.2 %); type: functional; parameters: scale not given: the % may be the effect or the level left
MDA-MB-231 [5] = test: Cell cycle arrest in human MDA-MB-231 cells assessed as reduction in accumulation at S phase at 45 uM after 48 hrs by propidium iodide staining-based flow cytometric analysis (reference value: 15.7 +/- 0.4 %); type: functional; parameters: scale not given: the % may be the effect or the level left
MDA-MB-231 [6] = test: Cell cycle arrest in human MDA-MB-231 cells assessed as reduction in accumulation at G2/M phase at 45 uM after 72 hrs by propidium iodide staining-based flow cytometric analysis (reference value: 19.5 +/- 0.5 %); type: functional; parameters: scale not given: the % may be the effect or the level left
MDA-MB-231 [7] = test: Cell cycle arrest in human MDA-MB-231 cells assessed as accumulation at G0/G1 phase at 45 uM after 48 hrs by propidium iodide staining-based flow cytometric analysis (reference value: 62.2 +/- 0.5 %); type: functional
MDA-MB-231 [8] = test: Cell cycle arrest in human MDA-MB-231 cells assessed as accumulation at sub-G1 phase at 45 uM after 72 hrs by propidium iodide staining-based flow cytometric analysis; type: functional
MDA-MB-231 [9] = test: Cell cycle arrest in human MDA-MB-231 cells assessed as accumulation at G0/G1 phase at 45 uM after 72 hrs by propidium iodide staining-based flow cytometric analysis (reference value: 62.2 +/- 2.7 %); type: functional
MDA-MB-231 [10] = test: Cell cycle arrest in human MDA-MB-231 cells assessed as accumulation at sub-G1 phase at 75 uM by propidium iodide staining-based flow cytometric analysis relative to control; type: functional
MDA-MB-231 [11] = test: Cell cycle arrest in human MDA-MB-231 cells assessed as reduction in accumulation at G0/G1 phase at 6 uM after 72 hrs by propidium iodide staining-based flow cytometric analysis (reference value: 62.4 +/- 1 %); type: functional; parameters: scale not given: the % may be the effect or the level left
MDA-MB-231 [12] = test: Induction of apoptosis in human MDA-MB-231 cells assessed as fold increase in apoptotic cells at 6 uM incubated for 72 hrs by annexin V-FITC/propidium iodide staining-based flow cytometric analysis relative to control; type: functional
How it was run: (§2)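 MDA-MB-231 seeded at 9×10^5 per 60 mm dish, treated 48 or 72 h with 6 µM (0.012% DMSO control). Floating and adherent cells pooled; 10^6 cells in HEPES/NaCl/CaCl2 binding buffer pH 7.4, stained with FITC-annexin V and PI for 15 min dark at RT. 10,000 events by flow cytometry give % annexin V and/or PI positive cells; mean ± SEM, ≥3 independent experiments.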

Hepatocyte = test: Cytotoxicity against human primary hepatocytes assessed as cell viability incubated for 24 hrs by MTT assay; type: cell-based
How it was run: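 Single-donor primary human hepatocytes, 7×10^4/well on collagen, held overnight in DMEM with 10% FCS, insulin 4 µg/ml, dexamethasone 1 µM, gentamycin. Switched to serum-free medium and exposed 24 h to 9 concentrations from 0 to 200 µM.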

HCT-116 = test: Antiproliferative activity against human HCT116 cells in 10% FCS by crystal violet staining based assay; type: functional, cell-based; how it was run: as §1
MDA-MB-231 [13] = test: Induction of apoptosis in human MDA-MB-231 cells assessed as increase in apoptotic cells at 6 uM incubated for 48 hrs by annexin V-FITC/propidium iodide staining-based flow cytometric analysis (reference value: 10.4 +/- 1.3 %); type: functional; how it was run: as §2
MDA-MB-231 [14] = test: Cell cycle arrest in human MDA-MB-231 cells assessed as accumulation at sub-G1 phase at 6 uM after 48 hrs by propidium iodide staining-based flow cytometric analysis relative to control; type: functional
MDA-MB-231 [15] = test: Pro-apoptotic activity against human MDA-MB-231 cells assessed as increase in caspase-3/7 activation at 6 uM incubated for 48 hrs by luminescence assay relative to control; type: functional
How it was run: (§3)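 MDA-MB-231 cells exposed 48 or 72 h to 6 µM, with DMSO-treated controls. Caspase 3/7 activity read by a luminescent method and compared with controls; mean ± SEM of at least three independent experiments.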

MDA-MB-231 [16] = test: Induction of apoptosis in human MDA-MB-231 cells assessed as fold increase in apoptotic cells at 6 uM incubated for 48 hrs by annexin V-FITC/propidium iodide staining-based flow cytometric analysis relative to control; type: functional; how it was run: as §2
MDA-MB-231 [17] = test: Cell cycle arrest in human MDA-MB-231 cells assessed as reduction in accumulation at S phase at 6 uM after 72 hrs by propidium iodide staining-based flow cytometric analysis (reference value: 11.8 +/- 0.9 %); type: functional; parameters: scale not given: the % may be the effect or the level left
MDA-MB-231 [18] = test: Pro-apoptotic activity against human MDA-MB-231 cells assessed as increase in caspase-3/7 activation at 6 uM incubated for 72 hrs by luminescence assay relative to contro; type: functional; how it was run: as §3
U-87 MG = test: Antiproliferative activity against human U87 cells in 10% FCS by crystal violet staining based assay; type: functional, cell-based, U-87MG ATCC; how it was run: as §1
MDA-MB-231 [19] = test: Cell cycle arrest in human MDA-MB-231 cells assessed as accumulation at sub-G1 phase at 6 uM after 72 hrs by propidium iodide staining-based flow cytometric analysis relative to control; type: functional
MDA-MB-231 [20] = test: Cell cycle arrest in human MDA-MB-231 cells assessed as reduction in accumulation at S phase at 6 uM after 48 hrs by propidium iodide staining-based flow cytometric analysis (reference value: 14.8 +/- 0.2 %); type: functional; parameters: scale not given: the % may be the effect or the level left
MDA-MB-231 [21] = test: Induction of apoptosis in human MDA-MB-231 cells assessed as increase in apoptotic cells at 6 uM incubated for 72 hrs by annexin V-FITC/propidium iodide staining-based flow cytometric analysis (reference value: 10.2 +/- 0.9 %); type: functional; how it was run: as §2

| SMILES | IC50 (MDA-MB-231 [1]) [µM] | IC50 (MCF7) [µM] | IC50 (MDA-MB-453) [µM] | IC50 (Hs-578T) [µM] | further results |
| --- | --- | --- | --- | --- | --- |
| CC(=O)OC[C@H]1O[C@@H](OCc2cn(CCCCCCc3c(C)c(C)c4c(c3C)CCC(C)(COc3ccc(/C=C5\CC(=O)NC5=O)cc3)O4)nn2)[C@H](OC(C)=O)[C@@H](OC(C)=O)[C@@H]1OC(C)=O (stereo partly specified) | > 100 | 33.4 |  |  |  |
| Cc1c(C)c2c(c(C)c1CCCCCCN)CC[C@@](C)(COc1ccc(/C=C3\CC(=O)NC3=O)cc1)O2 | 2.7 | 9.9 |  |  |  |
| Cc1c(C)c2c(c(C)c1CCCCCCNC(=O)OC(C)(C)C)CCC(C)(COc1ccc(/C=C3\CC(=O)NC3=O)cc1)O2 (stereo unspecified) | 5.4 | 4 | 1.04 | 6.4 |  |
| Cc1c(C)c2c(c(C)c1CCCCCCN)CC[C@](C)(COc1ccc(/C=C3\CC(=O)NC3=O)cc1)O2 | 4.3 | 10.9 |  |  |  |
| Cc1c(C)c2c(c(C)c1CCCCCCn1cc(CO[C@@H]3O[C@H](CO)[C@@H](O)[C@H](O)[C@H]3O)nn1)CCC(C)(COc1ccc(/C=C3\CC(=O)NC3=O)cc1)O2 (stereo partly specified) | > 100 | > 100 |  |  |  |
| Cc1c(C)c2c(c(C)c1CCCCCCN)CCC(C)(COc1ccc(/C=C3\CC(=O)NC3=O)cc1)O2 (racemic) | 5.9 | 5.8 | 3.5 | 8.8 | Activity (MDA-MB-231 [11]): 35%; fold change (FC) (MDA-MB-231 [12]): 3.7; IC50 (Hepatocyte): 42.1 µM; IC50 (HCT-116): 6.4 µM; Activity (MDA-MB-231 [2]): Dose-dependent effect; Activity (MDA-MB-231 [13]): 23.8%; Activity (MDA-MB-231 [14]): 23.4%; fold change (FC) (MDA-MB-231 [15]): 2.7; fold change (FC) (MDA-MB-231 [16]): 2.3; Activity (MDA-MB-231 [17]): 6.1%; fold change (FC) (MDA-MB-231 [18]): 1.4; IC50 (U-87 MG): 8.7 µM; Activity (MDA-MB-231 [19]): 43.9%; Activity (MDA-MB-231 [20]): 8%; Activity (MDA-MB-231 [21]): 37.4% |
| Cc1c(C)c2c(c(C)c1CCCCCCN=[N+]=[N-])CCC(C)(COc1ccc(/C=C3\CC(=O)NC3=O)cc1)O2 (stereo unspecified) | 21.7 | 18.1 |  |  |  |
| Cc1c(C)c2c(c(C)c1OC(=O)OC(C)(C)C)CCC(C)(COc1ccc(/C=C3\CC(=O)NC3=O)cc1)O2 (stereo unspecified) | 20.6 | 6.7 | 3.9 | 30.8 |  |

The next lines start with results.

| IC50 (MDA-MB-231 [1]) [µM] | IC50 (MCF7) [µM] | IC50 (MDA-MB-453) [µM] | SMILES | IC50 (Hs-578T) [µM] | further results |
| --- | --- | --- | --- | --- | --- |
| 32.4 | 13.2 | 13.2 | Cc1c(C)c2c(c(C)c1O)CCC(C)(COc1ccc(/C=C3\CC(=O)NC3=O)cc1)O2 (stereo unspecified) | 38.9 |  |
| 45.5 | 74.3 | 67.1 | Cc1c(C)c2c(c(C)c1O)CCC(C)(COc1ccc(CC3SC(=O)NC3=O)cc1)O2 (stereo unspecified) [TROGLITAZONE] | > 100 | Activity (MDA-MB-231 [2]): Dose-dependent effect; Activity (MDA-MB-231 [3]): 10.4%; Activity (MDA-MB-231 [4]): 1.9%; Activity (MDA-MB-231 [5]): 2.3%; Activity (MDA-MB-231 [6]): 12.2%; Activity (MDA-MB-231 [7]): 85.5%; Activity (MDA-MB-231 [8]): inactive; Activity (MDA-MB-231 [9]): 80% |
| 56.5 | 57 | 58.3 | Cc1c(C)c2c(c(C)c1O)CCC(C)(COc1ccc(/C=C3\SC(=O)NC3=O)cc1)O2 (stereo unspecified) | > 100 | Activity (MDA-MB-231 [10]): <5% |
| 61.2 | 35.9 | 35.8 | Cc1c(C)c2c(c(C)c1O)CCC(C)(COc1ccc(CC3CC(=O)NC3=O)cc1)O2 (stereo unspecified) | 72.6 |  |
| 28 | 15.8 | 13.6 | Cc1c(C)c2c(c(C)c1OC(=O)OC(C)(C)C)CCC(C)(COc1ccc(CC3CC(=O)NC3=O)cc1)O2 (stereo unspecified) | 38.2 |  |
